# Compounds with a hit are over-represented: about 0.77% of the library has one in this group of screens.
# hIAP act – human IAP activators, primary screen, biochemical, luminescence, uHTS | Intestinal-type alkaline phosphatase (Homo sapiens), P09923 | purified human IAP, CDP-Star luminescence, 30 min; active compounds read high; 1 = vehicle-only enzyme, 0 = enzyme-free background | activation factor at 10 µM | 330,000 compounds, 0.16% hits | AID 2524, 2010;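 active = activation factor of the enzyme at least 2-fold when tested at 20 µM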
# Target sequence (P09923 whole entry, looked up): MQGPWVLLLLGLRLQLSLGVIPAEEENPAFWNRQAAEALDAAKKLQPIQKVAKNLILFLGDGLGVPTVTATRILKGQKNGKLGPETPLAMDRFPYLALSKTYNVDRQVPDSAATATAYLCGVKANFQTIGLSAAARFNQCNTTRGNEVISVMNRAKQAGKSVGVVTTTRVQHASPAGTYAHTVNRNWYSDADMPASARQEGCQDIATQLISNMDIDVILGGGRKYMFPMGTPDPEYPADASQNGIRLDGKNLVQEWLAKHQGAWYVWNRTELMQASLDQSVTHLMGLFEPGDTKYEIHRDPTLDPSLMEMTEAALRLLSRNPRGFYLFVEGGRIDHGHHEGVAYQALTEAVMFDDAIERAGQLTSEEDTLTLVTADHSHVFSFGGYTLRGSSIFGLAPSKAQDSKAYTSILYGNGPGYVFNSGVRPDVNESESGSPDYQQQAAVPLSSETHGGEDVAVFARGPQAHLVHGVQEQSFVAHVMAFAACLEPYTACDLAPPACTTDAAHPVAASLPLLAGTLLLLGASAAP
# bIAP act – bovine intestinal alkaline phosphatase activators, primary screen, biochemical, bovine IAP, CDP-star luminescence. alkaline phosphatase, intestinal [Bos taurus]. 200,000 compounds, 0.17% hits. activation factor at 20 µM. AID 1016, 2008. purified bovine IAP, 30 min; active compounds read high; fold of DMSO-control signal, blank-subtracted;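 active = activation factor of 2 or more at 20 µM, a signal rise over negative controls twice the positive control's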
# bIAP inh – bovine intestinal alkaline phosphatase inhibitors, primary screen, selectivity assay for TNAP inhibitor project, biochemical, bovine IAP, CDP-star luminescence; alkaline phosphatase, intestinal [Bos taurus]; purified bovine IAP, 30 min; inhibition, % at 20 µM; 190,000 tested, under 10 active;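 active = over 50% inhibition of intestinal alkaline phosphatase at 20 µM in the single-dose screen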
#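 System: purified bovine intestinal alkaline phosphatase (IAP) enzyme; Input: IAP diluted 1/65,000,000 in the well; Measured by: CDP-star luminescence signal; Compound dosing: 20 µM single dose; Incubation: 30 min reaction at room temperature.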
# mIAP block – inhibitors of mouse IAP, primary screen, biochemical, luminescence, uHTS. inhibition, % at 10 µM. AID 2806, 2010. purified mouse IAP, CDP-Star luminescence, 30 min. 330,000 compounds, 0.2% hits. intestinal alkaline phosphatase [Mus musculus];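 active = inhibition of at least 40% at 10 µM in the primary screen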;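 note: plate controls were DMSO with enzyme for no effect and no enzyme wells for full effect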
# mIAP act – activators of mouse IAP, primary screen, biochemical, luminescence, uHTS | intestinal alkaline phosphatase [Mus musculus] | muIAP, CDP-Star luminescence, 30 min; active compounds read high; 1 = vehicle-only enzyme signal, 0 = enzyme-free wells | activation factor at 10 µM | 330,000 compounds, 0.24% hits | AID 2805, 2010;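 active = activation factor of at least 2 at 20 µM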
#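 Assay system: mouse IAP enzyme; reagent: chemiluminescent substrate CDP-Star; dosing: test compounds delivered from DMSO solution; schedule: 30 min at room temperature; measured by: luminescence from enzymatic CDP-Star hydrolysis; controls: DMSO-only wells and no-enzyme negative control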
# hIAP inh – human IAP inhibitors, primary screen, biochemical, luminescence, uHTS; purified IAP, CDP-Star luminescence, 30 min; inhibition, % at 10 µM; 330,000 compounds, 0.12% hits; Intestinal-type alkaline phosphatase (Homo sapiens), P09923;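 active = inhibition reaching a set limit with compound at 10 µM in the primary screen, cut at about 35% in these data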;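 note: plate controls were DMSO wells with enzyme for no effect and no-enzyme buffer wells for full effect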
# mIAP inh conf – inhibitors of mouse IAP, confirmation, biochemical, luminescence, single concentration; shares compounds with mIAP block; purified mouse IAP, CDP-Star luminescence, 30 min; inhibition, % at 10 µM; 11,000 compounds, 4.7% hits;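 active = inhibition of at least 40% at 10 µM in either of the two replicates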;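 note: plate controls were DMSO wells with enzyme for no effect and buffer wells lacking enzyme for full effect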
# * hit, by the source's call; i = inactive; . = not tested or not shown.
SMILES,hIAP act,bIAP act,bIAP inh,mIAP block,mIAP act,hIAP inh,mIAP inh conf
CC(Sc1nnc2c(n1)[nH]c1ccccc12)C(=O)NC1CCCCC1 (centres undefined),0.79,.,.,17,0.83,21,.
O=C(COC(=O)c1ccc(Cl)nc1)NNC(=O)c1ccc(Cl)cc1,0.97,.,.,4,0.96,3,.
Cc1cc(-c2csc(NC(=O)c3ccc(=O)[nH]c3)n2)c(C)n1Cc1ccco1,0.94,.,.,48*,0.52,6,65*
Fc1cccc2sc(Nc3nnc(-c4ccccc4)o3)nc12,1.2,1,-5,27,0.73,-20,37*
Cn1c(COc2ccccc2)nnc1SCC(=O)Nc1ccc(N2CCOCC2)cc1,1.1,.,.,1,0.99,-6,.
c1coc(C2Nc3cccc4cccc(c34)N2)c1,1,0.7,31,52*,0.48,-3,69*
N#CC1=C(N)C2=C(N3CCCCC3)CCCC2C1(C#N)C#N (centres undefined),1,0.3,.,23,0.77,-2,40*
O=c1oc2cc([N+](=O)[O-])ccc2nc1/C=C(O)/C=C/c1ccccc1,1,.,.,69*,0.31,0,76*
CC1COC(c2cccn2Cc2ccccc2Cl)=N1 (centres undefined),0.86,1,2,1,0.99,14,.
CCOC(=O)N1CCN(S(=O)(=O)c2ccc3c4c(cccc24)C(=O)N3)CC1,1.2,.,.,1,0.99,-21,.
O=C(N/N=C/c1ccc([N+](=O)[O-])o1)c1ccc2c(c1)OCO2,1.1,.,.,45*,0.55,-8,55*
C=CCN=c1scc(-c2ccco2)n1/N=C/c1ccc(O)c(O)c1O,0.92,.,.,59*,0.41,8,68*
COc1cccc(-c2c(-c3cc(OC)cc(OC)c3)n(C)c3ccc(-c4cccc5[nH]ccc45)cc23)c1,1.1,.,.,-14,1.1,-12,.
O=C(NC(=S)Nc1ccccc1N1CCCC1)c1ccccc1Br,1.1,.,.,34,0.67,-13,.
Cc1ccccc1NC(=O)CSc1nnc(-c2ccco2)c(-c2ccco2)n1,0.99,0.9,10,52*,0.47,1,51*
O=C(O)CN1C(=O)C(=O)N(Cc2ccc(Cl)cc2Cl)C1=O,1,.,.,2,0.98,-3,.
S=c1[nH]nc(COc2ccccc2)n1/N=C/C=C/c1ccco1,1,.,.,51*,0.49,0,58*
O=C(CN1CCN(c2ccccc2F)CC1)c1ccc(O)c(O)c1,0.85,.,.,45*,0.55,15,51*
OC[C@@H]1[C@@H](c2ccc(Cl)cc2)C(c2cccc(Cl)c2)=NN1c1ccccc1,.,.,.,-133,2.3*,.,-120
COC(=O)c1ccc(NC(=S)NCCc2cccc(C)c2)cc1,1.1,0.7,34,-94,1.9,-9,.
CCc1ccc2oc(C(=O)NC3CCS(=O)(=O)C3)cc(=O)c2c1 (centres undefined),0.94,.,.,1,0.99,6,.
C[C@H](CO)N1C[C@H](C)[C@@H](CN(C)C(=O)Nc2ccccc2)Oc2ccc(NC(=O)Nc3ccc4c(c3)OCO4)cc2C1=O,1,.,.,-202,3*,-1,-117
FC(F)(F)c1cccc(CNC(=S)Nc2ccccc2)c1,1.1,0.7,26,-34,1.3,-8,.
Cc1ccc(SCc2nc3ccccc3n2CC(=O)Nc2ccc(Cl)cc2)cc1,1,1.2,-15,-175,2.7*,-2,-86
C=CCc1ccc(OCc2ccc(C(=O)Nc3ccc(NC(C)=O)cc3)o2)c(OC)c1,1.2,.,.,1,0.99,-16,.
SMILES,hIAP act,bIAP act,bIAP inh,mIAP block,mIAP act,hIAP inh,mIAP inh conf
O=C(NCC1CCN(Cc2cccc(Cl)c2)CC1)Nc1ccccc1Cl,1.6,.,.,-173,2.7*,-58,-118
CCC(C)(C)NC(=O)C(c1ccccc1F)N(C(=O)c1ccn[nH]1)c1ccccc1 (centres undefined),1.2,0.9,13,-29,1.3,-20,.
COc1ccc(C(C)NC(=S)NC2CCCC2)cc1OC (centres undefined),1,0.9,10,-10,1.1,-4,.
CCCc1c(NC(=O)Nc2ccc(F)cc2)cnn1-c1ccc(Cl)cc1,1.4,.,.,-278,3.8*,-43,-142
Cc1ccc(S(=O)(=O)N(C)C[C@H]2Oc3c(NC(=O)Nc4cccc5ccccc45)cccc3C(=O)N([C@@H](C)CO)C[C@@H]2C)cc1,1.2,.,.,-339,4.4*,-18,-214
CCCC1=NN2C(=N)/C(=C\c3ccc(SCc4ccco4)o3)C(=O)N=C2S1,0.89,0.8,17,57*,0.43,11,70*
O=c1[nH]c(NC2CCN(S(=O)(=O)c3ccccc3C(F)(F)F)CC2)nc2c1CCCC2,1,.,.,3,0.97,-2,.
CCNC(=S)N1C2CCC1CC(NC(=O)Nc1ccc(C(=O)OCC)cc1)C2 (centres undefined),0.92,1.1,-12,-56,1.6,8,.
Nc1ncnc2oc(-c3ccco3)c(-c3ccco3)c12,0.86,0.9,8,71*,0.29,14,75*
CC(=O)Nc1ccc(S(=O)(=O)NCC(=O)NNC(=O)COc2ccccc2Cl)cc1,1.5,.,.,23,0.77,-50,.
COc1cccc(C(C)NC(=O)Nc2cccc(C(F)(F)F)c2)c1 (centres undefined),1.5,0.8,15,-426,5.3*,-50,-284
COc1cccc(CCc2nnc(CCC(=O)NC(C)c3c(C)nn(C)c3C)o2)c1 (centres undefined),1,0.9,6,13,0.87,-4,.
CCOc1ccc(S(=O)(=O)Nc2cc(Sc3ncn[nH]3)c3oc(=O)sc3c2)cc1,0.87,1.4,-35,72*,0.28,13,82*
CCCCC1=CC2=C(c3ccco3)C(=O)C(C)(OC(=O)c3ccc(OC)cc3)C(=O)C2=CN1Cc1ccc2c(c1)OCO2 (centres undefined),0.8,.,.,44*,0.56,20,50*
CCOc1ccc(NC(=O)COC(=O)CSCC(=O)Nc2ccc(C)cc2C)cc1,1.1,.,.,9,0.91,-9,.
